ChEMBL document CHEMBL1123018, “7 alpha-substituted derivatives of androstenedione as inhibitors of estrogen biosynthesis” (J Med Chem, 1985)

Key:
Aromatase [1] = target: T1, Aromatase (Homo sapiens, UniProt P11511); assay: Inhibition of Cytochrome P450 19A1 at 0.25 uM
T1 sequence (P11511 whole entry): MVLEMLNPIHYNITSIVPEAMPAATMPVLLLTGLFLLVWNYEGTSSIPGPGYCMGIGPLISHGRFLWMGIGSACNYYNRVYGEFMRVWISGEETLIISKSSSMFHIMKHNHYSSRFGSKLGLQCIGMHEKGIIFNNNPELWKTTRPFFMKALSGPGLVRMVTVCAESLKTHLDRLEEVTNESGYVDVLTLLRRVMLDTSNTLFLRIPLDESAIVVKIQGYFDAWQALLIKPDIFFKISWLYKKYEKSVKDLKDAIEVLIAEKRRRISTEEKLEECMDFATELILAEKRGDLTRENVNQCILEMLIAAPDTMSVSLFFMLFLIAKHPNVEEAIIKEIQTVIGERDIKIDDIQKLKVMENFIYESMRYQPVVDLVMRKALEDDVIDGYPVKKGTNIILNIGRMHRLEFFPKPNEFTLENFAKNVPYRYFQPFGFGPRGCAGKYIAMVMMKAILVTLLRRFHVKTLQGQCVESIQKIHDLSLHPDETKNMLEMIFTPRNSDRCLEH
Method in brief: (§1)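 Aromatase source was lyophilized human placental microsomes, measured by tritiated water release. The substrate was 0.25 μM [1-³H]androstenedione (83% of the tritium in the β position), about 5 times the Km for this enzyme preparation. Inhibitor was tested at 0.25 μM or 1.25 μM with buffer and cofactors for 15 min. Ethyl acetate stopped the reaction.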

Aromatase [2] = target: T1, Aromatase; assay: Inhibition of Cytochrome P450 19A1 at 1.25 uM; method in brief: as §1

Row | SMILES | inhibition at 0.25 µM (Aromatase [1]) [%] | inhibition at 1.25 µM (Aromatase [2]) [%]
1 | C[C@]12CCC(=O)C=C1C[C@@H](Sc1ccc(N)cc1)[C@@H]1[C@@H]2CC[C@]2(C)C(=O)CC[C@@H]12 | 51.6 | 85
2 | C[C@]12CCC(=O)C=C1C[C@@H](SCc1ccccc1)[C@@H]1[C@@H]2CC[C@]2(C)C(=O)CC[C@@H]12 | 33.5 | 69.8
3 | C[C@]12CCC(=O)C=C1C[C@@H](Sc1cccc(N)c1)[C@@H]1[C@@H]2CC[C@]2(C)C(=O)CC[C@@H]12 | 39.9 | 73.3
4 | Cc1ccc(S[C@@H]2CC3=CC(=O)CC[C@]3(C)[C@H]3CC[C@]4(C)C(=O)CC[C@H]4[C@H]23)cc1 | 7.83 | 24.9
5 | C[C@]12CCC(=O)C=C1C[C@@H](SC1CCCCC1)[C@@H]1[C@@H]2CC[C@]2(C)C(=O)CC[C@@H]12 | 18.5 | 32.2
6 | CCN(CC)c1ccc(S[C@@H]2CC3=CC(=O)CC[C@]3(C)[C@H]3CC[C@]4(C)C(=O)CC[C@H]4[C@H]23)cc1 | 11.7 | 53.2
7 | C[C@]12CCC(=O)C=C1C[C@@H](Sc1ccc(F)cc1)[C@@H]1[C@@H]2CC[C@]2(C)C(=O)CC[C@@H]12 | 55.3 | 74.1
8 | C[C@]12CCC(=O)C=C1C[C@@H](Sc1ccc(I)cc1)[C@@H]1[C@@H]2CC[C@]2(C)C(=O)CC[C@@H]12 | 45 | 83.7
9 | CC(=O)c1ccc(S[C@@H]2CC3=CC(=O)CC[C@]3(C)[C@H]3CC[C@]4(C)C(=O)CC[C@H]4[C@H]23)cc1 | 55.7 | 84.4
10 | C[C@]12CCC(=O)C=C1C[C@@H](Sc1ccccc1)[C@@H]1[C@@H]2CC[C@]2(C)C(=O)CC[C@@H]12 | 62.7 | 66.8
11 | COc1ccc(S[C@@H]2CC3=CC(=O)CC[C@]3(C)[C@H]3CC[C@]4(C)C(=O)CC[C@H]4[C@H]23)cc1 | 7.93 | 36.7
12 | C[C@]12CCC(=O)C=C1C[C@@H](Sc1ccc(Cl)cc1)[C@@H]1[C@@H]2CC[C@]2(C)C(=O)CC[C@@H]12 | 56.5 | 83.4
13 | C[C@]12CCC(=O)C=C1C[C@@H](Sc1ccc(Br)cc1)[C@@H]1[C@@H]2CC[C@]2(C)C(=O)CC[C@@H]12 | 47.3 | 80.8
